In ChEMBL document CHEMBL1649165, “Activity profile in vitro of micafungin against Spanish clinical isolates of common and emerging species of yeasts and molds” (2009):
In brackets after ≈: the same amount, converted by molar mass. *1 amine or outer side, *2 acyl side, *3 side chain or, on linkers, in order; H or OH if unused. Where a SMILES comes first, the peptide text is derived from it. Bridges are numbered along the chain shown (N, C = ends). [ ]: non-standard residue; d: D form. The star is where a group is joined. pTerphenylCO(4''-OnC5H11) = CCCCCOc1ccc(-c2ccc(-c3ccc(C(=O)*)cc3)cc2)cc1; Orn(4R-OH,5R-OH) = O=C([C@H](C[C@@H](O)[C@@H](O)N[*:3])N[*:1])[*:2]; hTyr(3S-OH,4S-OH) = N[C@H](C(=O)O)[C@H](O)[C@@H](O)c1ccc(O)cc1; Pro(3S-OH,4S-Me) = C[C@H]1CN[C@H](C(=O)O)[C@H]1O; Hyp = O=C(O)[C@@H]1C[C@@H](O)CN1

How the values were obtained:
Format in all cases: functional
Candida albicans = experiment: Antimicrobial activity against Candida albicans by broth microdilution method
Summary of the method: (§1)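 Clinical isolates from human patients, tested by broth microdilution using the AFST-EUCAST reference procedure for fermentative yeasts. The MIC was read per that reference method.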

Pichia kudriavzevii = experiment: Antimicrobial activity against Candida krusei by broth microdilution method; summary of the method: as §1
Clavispora lusitaniae = experiment: Antimicrobial activity against Candida lusitaniae by broth microdilution method; summary of the method: as §1
Kluyveromyces marxianus = experiment: Antimicrobial activity against Candida kefyr by broth microdilution method; summary of the method: as §1
Torulaspora delbrueckii = experiment: Antimicrobial activity against Candida coliculosa by broth microdilution method; summary of the method: as §1
Pichia norvegensis = experiment: Antimicrobial activity against Candida norvegensis by broth microdilution method; summary of the method: as §1
[Candida] intermedia = Antimicrobial activity against Candida intermedia by broth microdilution method; settings: Sungouiella intermedia; summary of the method: as §1
[Candida] inconspicua = Antimicrobial activity against Candida inconspicua by broth microdilution method; settings: Pichia inconspicua; summary of the method: as §1
[Candida] zeylanoides = Antimicrobial activity against Candida zeylanoides by broth microdilution method; settings: Dujonia zeylanoides; summary of the method: as §1
Magnusiomyces capitatus = experiment: Antimicrobial activity against Dipodascus capitatus by broth microdilution method
Saccharomyces cerevisiae = experiment: Antimicrobial activity against Saccharomyces cerevisiae by broth microdilution method
Geotrichum candidum = experiment: Antimicrobial activity against Galactomyces geotrichum by broth microdilution method
[1] = tested on: Cryptococcus deneoformans; experiment: Antimicrobial activity against Cryptococcus neoformans var. neoformans by broth microdilution method
Summary of the method: (§2)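 Clinical isolates of nonfermentative yeasts, tested by broth microdilution following EUCAST recommendations. The only change from that method was a minor modification to improve growth.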

Trichosporon asahii = experiment: Antimicrobial activity against Trichosporon asahii by broth microdilution method
Summary of the method: (§3)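 Nonfermentative yeast clinical isolates (Rhodotorula, Trichosporon) tested by broth microdilution. The EUCAST yeast recommendations were followed strictly, with one minor modification to improve growth. MIC was read as the endpoint.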

Trichosporon ovoides = experiment: Antimicrobial activity against Trichosporon ovoides by broth microdilution method; summary of the method: as §3
Naganishia albida = experiment: Antimicrobial activity against Cryptococcus albidus by broth microdilution method; summary of the method: as §2
Papiliotrema laurentii = experiment: Antimicrobial activity against Cryptococcus laurentii by broth microdilution method; summary of the method: as §2
Aspergillus niger = experiment: Antimicrobial activity against Aspergillus niger by broth microdilution method
Summary of the method: (§4)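 Clinical mould isolates, tested by broth microdilution using the AFST-EUCAST reference method for filamentous fungi. For echinocandins, the endpoint was the minimum effective concentration: the lowest drug concentration giving aberrant hyphal growth, read with an inverted microscope.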

Aspergillus sydowii = experiment: Antimicrobial activity against Aspergillus sydowii by broth microdilution method; summary of the method: as §4
Aspergillus versicolor = experiment: Antimicrobial activity against Aspergillus versicolor by broth microdilution method; summary of the method: as §4
Aspergillus ochraceus = experiment: Antimicrobial activity against Aspergillus ochraceus by broth microdilution method; summary of the method: as §4
Fennellia nivea = experiment: Antimicrobial activity against Aspergillus niveus by broth microdilution method; summary of the method: as §4
Aspergillus sclerotiorum = experiment: Antimicrobial activity against Aspergillus sclerotiorum by broth microdilution method; summary of the method: as §4
Aspergillus glaucus = experiment: Antimicrobial activity against Aspergillus glaucus by broth microdilution method; summary of the method: as §4
Fusarium solani = experiment: Antimicrobial activity against Fusarium solani by broth microdilution method
Summary of the method: (§5)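 Filamentous fungus clinical isolates tested by the AFST-EUCAST reference broth microdilution method for moulds. For echinocandins, the endpoint was the minimum effective concentration: the lowest drug concentration giving aberrant hyphal growth, read with an inverted microscope.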

Fusarium oxysporum = experiment: Antimicrobial activity against Fusarium oxysporum by broth microdilution method; summary of the method: as §4
Paecilomyces lilacinus = experiment: Antimicrobial activity against Paecilomyces lilacinus by broth microdilution method; settings: Purpureocillium lilacinum; summary of the method: as §5
[2] = tested on: Scopulariopsis brevicaulis; experiment: Antimicrobial activity against Scopulariopsis brevicaulis by broth microdilution method; summary of the method: as §5
Phialemonium curvatum = experiment: Antimicrobial activity against Phialemonium curvatum by broth microdilution method; settings: Thyridium curvatum; summary of the method: as §5
Fusarium reticulatum = experiment: Antimicrobial activity against Fusarium reticulatum by broth microdilution method; summary of the method: as §5
Neurospora sitophila = experiment: Antimicrobial activity against Chrysonilia sitophila by broth microdilution method; summary of the method: as §4
Scedosporium apiospermum = experiment: Antimicrobial activity against Scedosporium apiospermum by broth microdilution method; summary of the method: as §5
Lomentospora prolificans = experiment: Antimicrobial activity against Scedosporium prolificans by broth microdilution method; summary of the method: as §5
Lewia infectoria = experiment: Antimicrobial activity against Alternaria infectoria by broth microdilution method; summary of the method: as §4
Aureobasidium pullulans = experiment: Antimicrobial activity against Aureobasidium pullulans by broth microdilution method
Scytalidium hyalinum = experiment: Antimicrobial activity against Scytalidium hyalinum by broth microdilution method; settings: Neoscytalidium hyalinum; summary of the method: as §5
Lecythophora hoffmannii = experiment: Antimicrobial activity against Lecythophora hoffmannii by broth microdilution method; settings: Coniochaeta hoffmannii; summary of the method: as §5
Lichtheimia corymbifera = experiment: Antimicrobial activity against Mycocladus corymbiferus by broth microdilution method; summary of the method: as §5
Rhizomucor = experiment: Antimicrobial activity against Rhizomucor spp.by broth microdilution method; summary of the method: as §5
Exophiala jeanselmei = experiment: Antimicrobial activity against Exophiala jeanselmei by broth microdilution method

## CCCCCOc1ccc(-c2ccc(-c3ccc(C(=O)N[C@H]4C[C@@H](O)[C@@H](O)NC(=O)[C@@H]5[C@@H](O)[C@@H](C)CN5C(=O)[C@H]([C@@H](C)O)NC(=O)[C@H]([C@H](O)[C@@H](O)c5ccc(O)cc5)NC(=O)[C@@H]5C[C@@H](O)CN5C(=O)[C@H]([C@@H](C)O)NC4=O)cc3)cc2)cc1 [ANIDULAFUNGIN] ({pTerphenylCO(4''-OnC5H11)}-[Orn(4R-OH,5R-OH)]T[Hyp][hTyr(3S-OH,4S-OH)]T[Pro(3S-OH,4S-Me)]; lactam 1-C)
Candida albicans
  MIC50: 0.03 µg/mL (≈ 0.0263 µM)
  MIC90: 0.03 µg/mL (≈ 0.0263 µM)
Pichia kudriavzevii
  MIC50: 0.03 µg/mL (≈ 0.0263 µM)
  MIC90: 0.06 µg/mL (≈ 0.0526 µM)
Clavispora lusitaniae
  MIC50: 0.03 µg/mL (≈ 0.0263 µM)
  MIC90: 0.12 µg/mL (≈ 0.105 µM)
Kluyveromyces marxianus
  MIC50: 0.03 µg/mL (≈ 0.0263 µM)
  MIC90: 0.03 µg/mL (≈ 0.0263 µM)
Torulaspora delbrueckii
  MIC50: 0.06 µg/mL (≈ 0.0526 µM)
  MIC90: 0.25 µg/mL (≈ 0.219 µM)
Pichia norvegensis
  MIC50: 0.06 µg/mL (≈ 0.0526 µM)
  MIC90: 0.25 µg/mL (≈ 0.219 µM)
[Candida] intermedia
  MIC50: 0.06 µg/mL (≈ 0.0526 µM)
  MIC90: 0.25 µg/mL (≈ 0.219 µM)
[Candida] inconspicua
  MIC50: 0.06 µg/mL (≈ 0.0526 µM)
  MIC90: 0.25 µg/mL (≈ 0.219 µM)
[Candida] zeylanoides
  MIC50: 0.06 µg/mL (≈ 0.0526 µM)
  MIC90: 0.25 µg/mL (≈ 0.219 µM)
Magnusiomyces capitatus
  MIC50: 2 µg/mL (≈ 1.75 µM)
  MIC90: 4 µg/mL (≈ 3.51 µM)
Saccharomyces cerevisiae
  MIC50: 0.12 µg/mL (≈ 0.105 µM)
  MIC90: 0.25 µg/mL (≈ 0.219 µM)
Geotrichum candidum
  MIC50: > 16 µg/mL
  MIC90: > 16 µg/mL
[1]
  MIC50: > 16 µg/mL
  MIC90: > 16 µg/mL
Trichosporon asahii
  MIC50: > 16 µg/mL
  MIC90: > 16 µg/mL
Trichosporon ovoides
  MIC50: > 16 µg/mL
  MIC90: > 16 µg/mL
Naganishia albida
  MIC50: > 16 µg/mL
  MIC90: > 16 µg/mL
Papiliotrema laurentii
  MIC50: > 16 µg/mL
  MIC90: > 16 µg/mL
Aspergillus niger
  MIC50: 0.03 µg/mL (≈ 0.0263 µM)
  MIC90: 0.03 µg/mL (≈ 0.0263 µM)
Aspergillus sydowii
  MIC50: 0.03 µg/mL (≈ 0.0263 µM)
  MIC90: 0.03 µg/mL (≈ 0.0263 µM)
Aspergillus versicolor
  MIC50: 0.03 µg/mL (≈ 0.0263 µM)
  MIC90: 0.03 µg/mL (≈ 0.0263 µM)
Aspergillus ochraceus
  MIC50: 0.06 µg/mL (≈ 0.0526 µM)
  MIC90: 0.25 µg/mL (≈ 0.219 µM)
Fennellia nivea
  MIC50: 0.06 µg/mL (≈ 0.0526 µM)
  MIC90: 0.25 µg/mL (≈ 0.219 µM)
Aspergillus sclerotiorum
  MIC50: 0.06 µg/mL (≈ 0.0526 µM)
  MIC90: 0.25 µg/mL (≈ 0.219 µM)
Aspergillus glaucus
  MIC50: 0.06 µg/mL (≈ 0.0526 µM)
  MIC90: 0.25 µg/mL (≈ 0.219 µM)
Fusarium solani
  MIC50: > 16 µg/mL
  MIC90: > 16 µg/mL
Fusarium oxysporum
  MIC50: > 16 µg/mL
  MIC90: > 16 µg/mL
Paecilomyces lilacinus
  MIC50: > 16 µg/mL
  MIC90: > 16 µg/mL
[2]
  MIC50: > 16 µg/mL
  MIC90: > 16 µg/mL
Phialemonium curvatum
  MIC50: > 16 µg/mL
  MIC90: > 16 µg/mL
Fusarium reticulatum
  MIC50: > 16 µg/mL
  MIC90: > 16 µg/mL
Neurospora sitophila
  MIC50: > 16 µg/mL
  MIC90: > 16 µg/mL
Scedosporium apiospermum
  MIC50: 0.5 µg/mL (≈ 0.438 µM)
  MIC90: 4 µg/mL (≈ 3.51 µM)
Lomentospora prolificans
  MIC50: 4 µg/mL (≈ 3.51 µM)
  MIC90: > 16 µg/mL
Lewia infectoria
  MIC50: 2 µg/mL (≈ 1.75 µM)
  MIC90: > 16 µg/mL
Aureobasidium pullulans
  MIC50: 0.03 µg/mL (≈ 0.0263 µM)
  MIC90: 0.06 µg/mL (≈ 0.0526 µM)
Scytalidium hyalinum
  MIC50: 0.03 µg/mL (≈ 0.0263 µM)
  MIC90: 0.06 µg/mL (≈ 0.0526 µM)
Lecythophora hoffmannii
  MIC50: 0.03 µg/mL (≈ 0.0263 µM)
  MIC90: 0.06 µg/mL (≈ 0.0526 µM)
Lichtheimia corymbifera
  MIC50: > 16 µg/mL
  MIC90: > 16 µg/mL
Rhizomucor
  MIC50: > 16 µg/mL
  MIC90: > 16 µg/mL
Exophiala jeanselmei
  MIC50: 0.03 µg/mL (≈ 0.0263 µM)
  MIC90: 0.06 µg/mL (≈ 0.0526 µM)
